Data from PubChem BioAssay AID651748 (Johns Hopkins Ion Channel Center, 2012).
Activity calls are given as the source filed them.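 Rule for the calls: active = a fitted dose response curve plus choline uptake above 120% of control at 33.3 µM; inactive = the rest.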

Target: High affinity choline transporter 1 (Homo sapiens) (UniProt Q9GZV3)
Test: CHT activators enhancing choline uptake, dose response, orthogonal assay for CHT activator project, cell-based, 3H-choline uptake, radioactive, HEK293 CHT LV-AA (AID 651748)
Conditions: HEK293 hCHT LV-AA cells; series mostly up to 33.3 µM; choline uptake, % of control: at the top concentration
How it was run: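 Material: CHT LV-AA-expressing HEK293 cells | Timing: 15 min pre-incubation plus 15 min uptake, 37 °C | Detection: Tritium scintillation counting | Control set: Buffer 100%, HC-3 0%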

High affinity choline transporter 1 (Homo sapiens), sequence (Q9GZV3 whole entry, looked up): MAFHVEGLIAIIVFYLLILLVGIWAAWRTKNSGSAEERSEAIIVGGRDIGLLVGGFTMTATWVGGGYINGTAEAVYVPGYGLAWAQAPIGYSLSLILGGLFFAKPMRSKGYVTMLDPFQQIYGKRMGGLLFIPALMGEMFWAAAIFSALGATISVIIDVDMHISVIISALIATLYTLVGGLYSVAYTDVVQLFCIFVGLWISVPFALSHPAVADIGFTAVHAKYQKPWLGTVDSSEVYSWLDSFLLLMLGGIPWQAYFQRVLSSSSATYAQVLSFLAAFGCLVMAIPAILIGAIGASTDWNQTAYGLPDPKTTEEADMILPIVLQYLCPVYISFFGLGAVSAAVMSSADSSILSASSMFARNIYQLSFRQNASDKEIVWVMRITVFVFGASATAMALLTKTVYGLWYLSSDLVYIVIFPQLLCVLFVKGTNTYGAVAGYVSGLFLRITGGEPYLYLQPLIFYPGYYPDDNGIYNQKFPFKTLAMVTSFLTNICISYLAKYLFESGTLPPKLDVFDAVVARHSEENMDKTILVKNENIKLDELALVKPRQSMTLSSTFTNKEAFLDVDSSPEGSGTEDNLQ

| SMILES | choline uptake, % of control |
| --- | --- |
| COc1ccc(NCc2nc3ccccc3n2CCOc2ccccc2Cl)cc1 | 65.1% (inactive) |
| Clc1ccc(NCc2nc3ccccc3n2CCOc2ccccc2)cc1 | 47.9% (inactive) |
| Cc1ccccc1NCc1nc2ccccc2n1CCOc1ccccc1 | 54.1% (inactive) |
| O=C1N(Cc2cccc(Cl)c2)C[C@@H]2C[C@@H](c3cccn3-c3ccccn3)N3CCC[C@@]123 | 60.9% (inactive) |
| COc1ccccc1NCc1nc2ccccc2n1CCOc1ccccc1 | 87.8% (inactive) |
| Fc1ccc(NCc2nc3ccccc3n2CCOc2ccccc2)cc1 | 55.7% (inactive) |
| Brc1ccc(NCc2nc3ccccc3n2CCOc2ccccc2)cc1 | 81% (inactive) |
| CCOc1ccc(NCc2nc3ccccc3n2CCOc2ccccc2)cc1 | 64.9% (inactive) |
| CC(C)CN1CCN(Cc2cccn2-c2ccc(Cl)cn2)CC1CCO (centres undefined) | 57.3% (inactive) |
| Cc1ccc(NCc2nc3ccccc3n2CCOc2ccccc2)cc1 | 58.6% (inactive) |
| O=C(c1cccc(C(F)(F)F)c1)C1CCCN(Cc2cccn2-c2ncccn2)C1 (centres undefined) | 52.6% (inactive) |
| Cc1cccc(NCc2nc3ccccc3n2CCOc2ccccc2)c1 | 70.5% (inactive) |
| c1ccc(NCc2nc3ccccc3n2CCOc2ccccc2)cc1 | 67% (inactive) |
| COc1ccc(NCc2nc3ccccc3n2CCOc2ccccc2)cc1 | 78.9% (inactive) |
